Compound activity as filed in PubChem BioAssay.
Most compounds without a hit are left out; they make up all but 2% or so of the library.
Rev-erbA mod: modulators of human Rev-erb alpha DNA binding. P20393. Rev-erbα–FITC-DNA binding, fluorescence polarization, 90 min. activity, % at 10 µM. 370,000 tested, 0.79% active;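 active means activity above about 14%, limit read from the data; passing the limit was not always enough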
PG9 Ab binder: small molecules binding HIV-1 gp120 antibody PG9; 360,000 tested, 0.43% active; inhibition, % at 6.7 µM; AID 624416; TR-FRET gp120-PG9 antibody binding; in the data active means inhibition above about 8.5%
NR2E3 ag-1: agonists of human NR2E3 nuclear receptor. AID 602229. 360,000 tested, 0.35% active. Q9Y5X4. CHO-S Gal4-NCOR/VP16-NR2E3 two-hybrid, luciferase. inhibition of corepressor binding, % at 3.98 µM;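 active means inhibition above the mean of all tested compounds plus 3 SD, cut at about 70% in these data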;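 further: higher means lower luciferase signal from less NR2E3 corepressor binding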
Target sequence (Q9Y5X4 whole entry, looked up, the tested form may be a part): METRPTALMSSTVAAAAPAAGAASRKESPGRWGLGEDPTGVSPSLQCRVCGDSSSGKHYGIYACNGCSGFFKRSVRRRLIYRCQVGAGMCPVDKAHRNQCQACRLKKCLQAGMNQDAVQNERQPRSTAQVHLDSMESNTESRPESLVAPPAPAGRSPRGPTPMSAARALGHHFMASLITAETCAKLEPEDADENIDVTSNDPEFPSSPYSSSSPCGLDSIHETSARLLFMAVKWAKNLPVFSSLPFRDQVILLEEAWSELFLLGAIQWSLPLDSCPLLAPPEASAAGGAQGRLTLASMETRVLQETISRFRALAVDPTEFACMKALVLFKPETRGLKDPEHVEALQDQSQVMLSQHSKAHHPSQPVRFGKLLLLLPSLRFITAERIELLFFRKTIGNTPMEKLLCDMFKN
NR2E3 ag-2: activates human photoreceptor nuclear receptor NR2E3; GST-NR2E3/biotin-RetCOR TR-FRET, 1536-well; inhibition of corepressor binding, % at 4.78 µM; 320,000 tested, 0.12% active;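 active means percent inhibition above the cutoff of mean plus 3 SD of all tested compounds, set per screening campaign, cut at about 20% in these data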
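Assay system: NR2E3–RetCOR corepressor complex. Quantity: 1.35 nM GST-NR2E3. Buffer or medium: pH 7.5 Tris-based buffer. Reagent: biotinylated RetCOR corepressor at 7 nM final. Schedule: 5 h at 4 °C. Detection: TR-FRET, emission read at 617 and 671 nm. Replicates: one well per compound, singlicate testing.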
Neddyl block: cullin neddylation inhibition. P61081+Q13564. TR-FRET cullin neddylation, biochemical. calls only at 25 µM. 360,000 tested, 0.58% active; in the data active means inhibition above about 36%
Neddyl inh conf: confirmation of human cullin neddylation inhibitors; shares compounds with Neddyl block; TR-FRET cullin neddylation biochemical assay; calls only at 25 µM; 1,800 tested, 13% active; AID 652217; in the data active means inhibition above about 40%;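 further: neddylation substrate is the cullin 1 ring ligase complex with SKP2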
Calls only; - = inactive; . = not tested or not shown; + = active, no number.

SMILES	Rev-erbA mod	PG9 Ab binder	NR2E3 ag-1	NR2E3 ag-2	Neddyl block	Neddyl inh conf
Cc1cc(C(=O)NCc2ccccc2)c(=O)[nH]c1C	-	-	-	-	+	+
O=C(Cn1nc(-c2ccco2)ccc1=O)Nc1ccc(Br)cc1	-	-	-	-	+	.
Nc1c(C(=O)Nc2ccc(Cl)cc2)oc2ccccc12	-	-	-	-	+	.
Cc1ccc(S(=O)(=O)N2C[C@H]3[C@H]4C(=O)N(C)C(=O)[C@H]4CC(=O)[C@H]3[C@@H]2c2ccccc2Cl)cc1	-	-	-	.	-	.
CCCN1c2cccc3cccc(c23)S1(=O)=O	-	-	-	-	+	.
COC(=O)c1cc(=O)nc2sc(-c3cccs3)nn12	-	-	-	-	+	-
CCC(=O)Nc1sc(Cc2ccc3c(c2)OCO3)c(C)c1C(N)=O	-	-	-	-	-	.
O=C(NC1CCCC1)c1c[nH]c2ccc(F)cc2c1=O	-	-	-	-	-	.
CCOc1ccc2[nH]c(=O)c(CN(CCCN3CCOCC3)Cc3nnnn3Cc3ccc(OC)cc3)cc2c1	-	-	-	-	+	-
COc1ccc(NC(=O)CSc2nc3nc(-c4cccs4)cc(C(F)(F)F)c3c(=O)[nH]2)c(OC)c1	-	-	-	-	+	-
Cc1cc(C)c(C#N)c(SCC(=O)Nc2cc(C)on2)n1	-	-	-	.	-	.
CC(=O)C1=C(C)N(Cc2ccc(Cl)cc2)C(=S)NC1c1ccc(Cl)cc1 (stereo not given)	-	-	.	.	.	.
COc1ccccc1N1CCN(C(=O)c2cc3c(s2)-c2ccccc2OC3)CC1	-	-	-	-	+	-
COc1ccc(-c2cc3ccc(OCC(N)=O)cc3oc2=O)cc1OC	-	-	-	-	+	-
CCOC(=O)c1oc2ccccc2c1NC(=O)c1ccc2c(c1)OCO2	-	-	-	-	-	.
Cc1ccc2nc(COC(=O)c3ccc(Cl)nc3)cc(=O)n2c1	-	-	-	.	-	.
COC(=O)C(C(C)C)N(Cc1cc(OC)cc(OC)c1)S(=O)(=O)CCl (stereo not given)	-	-	-	.	-	.
Cc1cc(=O)n2[nH]c(-c3ccccc3)cc2n1	-	-	-	-	+	-
CCc1nc2c(OCC(=O)c3ccc(Cl)cc3Cl)cccn2c1N(C)C(=O)c1cccs1	-	-	-	.	-	.
CCN(C(=O)COC(=O)c1oc2ccc(OC)cc2c1C)C1CCCCC1	-	-	-	-	+	.
CC(C)n1nnnc1C1(C)CCCCC(=O)N1Cc1cccc(C(F)(F)F)c1 (stereo not given)	-	.	.	.	.	.
Cc1c(C)c2ccc(OCC(=O)Nc3ccc(CN4CCOCC4)cc3)cc2oc1=O	-	-	-	-	+	-
Cc1ccc(-c2nnc(NCc3nc4ccccc4[nH]3)c3ccccc23)cc1S(=O)(=O)N1CCOCC1	.	.	-	-	-	.
c1cn2c(Nc3ccc4c(c3)OCCO4)c(-c3ccc(N4CCOCC4)cc3)nc2cn1	-	-	-	-	+	-
CCOc1ccc(CCN2C(=S)N([C@@H](Cc3ccc(O)cc3)CN3CCC[C@@H]3CN3C(=S)NC[C@@H]3Cc3ccc(O)cc3)C[C@@H]2Cc2ccc(O)cc2)cc1	-	-	-	.	-	.
SMILES	Rev-erbA mod	PG9 Ab binder	NR2E3 ag-1	NR2E3 ag-2	Neddyl block	Neddyl inh conf
COc1ccc(-c2cc(-c3ccccc3)c(C#N)c(S(C)=O)n2)cc1 (stereo not given)	-	-	-	-	-	.
Cc1ccc(C)c(OCCC(=O)Nc2ccc(S(=O)(=O)N3CCCC3)cc2)c1	-	-	-	-	-	.
NC(=O)CSc1ncnc2c1oc1ccccc12	-	-	-	-	-	.
CCc1nnc(NS(=O)(=O)c2ccc(NS(=O)(=O)c3ccccc3[N+](=O)[O-])cc2)s1	-	-	-	-	-	.
COC(=O)c1ccc(Cn2ccc3ccc(-c4ccc5ccn(C(=O)c6ccccc6)c5c4)cc32)cc1	-	.	.	.	.	.
CC(C)(C)NC(=O)[C@H]1CCC2C3CCC4NC(=O)C=C[C@]4(C)C3CC[C@@]21C (stereo not given in full)	-	.	.	.	.	.
C=CCNC(=O)CN(C(=O)Cc1ccc(Cl)nc1)c1cccc(Br)c1	-	.	.	.	.	.
COc1cccc(-c2cc3nc(C)cc(N4CCN(C(=O)c5ccoc5)CC4)n3n2)c1	-	-	-	.	+	.
Cc1ccc(-c2c(C(=O)N/N=C/c3c[nH]c4ccccc34)nnn2-c2nonc2N)cc1	-	-	-	-	+	-
COc1ccc(-c2c(C)nn3c(NC4CCCC4)cc(C)nc23)cc1OC	-	-	-	-	+	-
Cc1ccc(CSc2nnc(-c3cccc4ccccc34)o2)cc1	-	-	-	.	+	.
Oc1cnc2ccccc2c1CN1CCOCC1	-	-	-	-	+	-
CC1CC(=O)N(CC(=O)NCc2ccccc2)c2ccccc2S1(=O)=O (stereo not given)	-	-	-	-	-	.
Brc1ccccc1-c1nc2c3ccccc3ncn2n1	-	-	-	-	-	.
CC(C)C1N=C(NC(=O)OCc2ccccc2)NC1=O (stereo not given) (tested in a mixture with another compound)	-	.	.	.	.	.
O=C(c1cc2c(s1)-c1ccccc1OC2)N1CCc2ccccc2C1	-	-	-	-	.	.
COc1cccc(NC(=O)CN(C)C(=O)c2cc(-c3ccco3)nc3ccccc23)c1	-	-	-	-	.	.
COc1cc(/C=C/C(=O)NCCN2CCOCC2)cc(OC)c1OC	-	-	-	-	+	-
NC(=O)c1ncn([C@@H]2O[C@H](CNCc3c(OCc4ccccc4F)ccc4ccccc34)[C@@H](O)[C@H]2O)n1	-	-	-	.	-	.
c1cn2c(-c3ccoc3)cncc2n1	-	-	-	.	+	+
CCc1nn(CC(=O)NCCC(C)C)c(=O)c2cc3c(OC)cccc3n12	-	-	-	-	+	-
CCc1nc(N)nc(N)c1-c1ccc(Cl)c([N+](=O)[O-])c1	-	-	-	.	-	.
C[C@]12CCC3c4ccc(O)cc4CCC3C1CC[C@@H]2OC(=O)CCC1CCCC1 (stereo not given in full)	-	.	.	.	.	.
CC(=O)c1ccc2c3c(cccc13)CC2	-	-	-	-	+	-
CCOC(=O)c1c(-c2ccccc2)n(C)c2ccc(O)cc12	-	-	-	-	+	.
O=C(c1cnn2c(C(F)(F)F)cc(-c3cccs3)nc12)N1CCCC1	-	-	-	-	+	.
Cc1ccc(-n2c3nc(=O)n(C)c(=O)c-3cc3ccccc32)cc1	-	-	-	-	+	-
